Assay results published in ChEMBL document CHEMBL3822431, “Hydroxychalcone inhibitors of Streptococcus mutans glucosyl transferases and biofilms as potential anticaries agents” (Bioorg Med Chem Lett, 2016).

Assays:
[1] = biological target: T1, Glucosyltransferase-S (Streptococcus mutans serotype c (strain ATCC 700610 / UA159)) (UniProt P49331); experiment: Inhibition of Wild-type Streptococcus mutans UA159 glucosyltransferase D by zymography
T1 sequence (whole entry): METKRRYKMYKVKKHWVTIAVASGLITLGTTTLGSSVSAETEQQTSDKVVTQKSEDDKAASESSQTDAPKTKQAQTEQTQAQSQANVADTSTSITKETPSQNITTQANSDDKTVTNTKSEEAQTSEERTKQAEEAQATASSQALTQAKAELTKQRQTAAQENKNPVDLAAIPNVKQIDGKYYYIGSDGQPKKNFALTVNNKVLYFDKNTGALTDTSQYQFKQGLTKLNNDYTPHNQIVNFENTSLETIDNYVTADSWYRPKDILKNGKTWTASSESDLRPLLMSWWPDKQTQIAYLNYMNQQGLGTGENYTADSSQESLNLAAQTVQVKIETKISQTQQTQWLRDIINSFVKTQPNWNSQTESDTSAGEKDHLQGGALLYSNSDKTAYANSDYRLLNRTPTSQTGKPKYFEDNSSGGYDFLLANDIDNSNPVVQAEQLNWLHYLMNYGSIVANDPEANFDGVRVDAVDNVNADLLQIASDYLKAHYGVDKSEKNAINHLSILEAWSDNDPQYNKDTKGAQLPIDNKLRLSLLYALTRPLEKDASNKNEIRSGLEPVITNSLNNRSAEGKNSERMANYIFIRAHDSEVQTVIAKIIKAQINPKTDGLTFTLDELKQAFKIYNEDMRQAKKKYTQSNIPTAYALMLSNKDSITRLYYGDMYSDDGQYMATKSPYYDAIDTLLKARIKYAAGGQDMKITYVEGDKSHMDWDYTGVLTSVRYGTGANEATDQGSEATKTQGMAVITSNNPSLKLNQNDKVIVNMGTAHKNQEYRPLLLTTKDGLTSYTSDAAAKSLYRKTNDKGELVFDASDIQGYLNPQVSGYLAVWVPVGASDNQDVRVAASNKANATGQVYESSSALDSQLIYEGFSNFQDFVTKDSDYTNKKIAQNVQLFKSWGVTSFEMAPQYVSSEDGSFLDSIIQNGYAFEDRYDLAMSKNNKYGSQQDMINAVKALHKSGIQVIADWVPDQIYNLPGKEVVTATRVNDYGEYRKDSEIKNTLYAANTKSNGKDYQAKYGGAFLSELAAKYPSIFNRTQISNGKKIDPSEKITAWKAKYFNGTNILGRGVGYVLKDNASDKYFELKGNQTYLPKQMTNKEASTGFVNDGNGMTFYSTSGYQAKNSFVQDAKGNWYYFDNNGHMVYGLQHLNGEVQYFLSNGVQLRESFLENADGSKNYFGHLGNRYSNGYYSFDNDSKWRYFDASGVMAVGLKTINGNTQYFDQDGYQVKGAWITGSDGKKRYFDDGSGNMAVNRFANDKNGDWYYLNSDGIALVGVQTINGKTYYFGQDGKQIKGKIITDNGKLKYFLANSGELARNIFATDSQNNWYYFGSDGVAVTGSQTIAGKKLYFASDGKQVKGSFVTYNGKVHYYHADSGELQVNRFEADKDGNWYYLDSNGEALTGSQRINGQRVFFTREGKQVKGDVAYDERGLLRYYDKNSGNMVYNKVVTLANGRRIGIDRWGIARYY
Procedure, shortened: (§1)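 S. mutans UA159 wild type co-incubated with compound at different concentrations; Gtfs concentrated from supernatants, separated by SDS-PAGE and assayed by zymography, glucan band intensity reflecting enzyme activity.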

[2] = biological target: T2, Glucosyltransferase-SI (Streptococcus mutans serotype c (strain ATCC 700610 / UA159)) (UniProt P13470); experiment: Inhibition of Wild-type Streptococcus mutans UA159 glucosyltransferase C by zymography; procedure, shortened: as §1
T2 sequence (whole entry): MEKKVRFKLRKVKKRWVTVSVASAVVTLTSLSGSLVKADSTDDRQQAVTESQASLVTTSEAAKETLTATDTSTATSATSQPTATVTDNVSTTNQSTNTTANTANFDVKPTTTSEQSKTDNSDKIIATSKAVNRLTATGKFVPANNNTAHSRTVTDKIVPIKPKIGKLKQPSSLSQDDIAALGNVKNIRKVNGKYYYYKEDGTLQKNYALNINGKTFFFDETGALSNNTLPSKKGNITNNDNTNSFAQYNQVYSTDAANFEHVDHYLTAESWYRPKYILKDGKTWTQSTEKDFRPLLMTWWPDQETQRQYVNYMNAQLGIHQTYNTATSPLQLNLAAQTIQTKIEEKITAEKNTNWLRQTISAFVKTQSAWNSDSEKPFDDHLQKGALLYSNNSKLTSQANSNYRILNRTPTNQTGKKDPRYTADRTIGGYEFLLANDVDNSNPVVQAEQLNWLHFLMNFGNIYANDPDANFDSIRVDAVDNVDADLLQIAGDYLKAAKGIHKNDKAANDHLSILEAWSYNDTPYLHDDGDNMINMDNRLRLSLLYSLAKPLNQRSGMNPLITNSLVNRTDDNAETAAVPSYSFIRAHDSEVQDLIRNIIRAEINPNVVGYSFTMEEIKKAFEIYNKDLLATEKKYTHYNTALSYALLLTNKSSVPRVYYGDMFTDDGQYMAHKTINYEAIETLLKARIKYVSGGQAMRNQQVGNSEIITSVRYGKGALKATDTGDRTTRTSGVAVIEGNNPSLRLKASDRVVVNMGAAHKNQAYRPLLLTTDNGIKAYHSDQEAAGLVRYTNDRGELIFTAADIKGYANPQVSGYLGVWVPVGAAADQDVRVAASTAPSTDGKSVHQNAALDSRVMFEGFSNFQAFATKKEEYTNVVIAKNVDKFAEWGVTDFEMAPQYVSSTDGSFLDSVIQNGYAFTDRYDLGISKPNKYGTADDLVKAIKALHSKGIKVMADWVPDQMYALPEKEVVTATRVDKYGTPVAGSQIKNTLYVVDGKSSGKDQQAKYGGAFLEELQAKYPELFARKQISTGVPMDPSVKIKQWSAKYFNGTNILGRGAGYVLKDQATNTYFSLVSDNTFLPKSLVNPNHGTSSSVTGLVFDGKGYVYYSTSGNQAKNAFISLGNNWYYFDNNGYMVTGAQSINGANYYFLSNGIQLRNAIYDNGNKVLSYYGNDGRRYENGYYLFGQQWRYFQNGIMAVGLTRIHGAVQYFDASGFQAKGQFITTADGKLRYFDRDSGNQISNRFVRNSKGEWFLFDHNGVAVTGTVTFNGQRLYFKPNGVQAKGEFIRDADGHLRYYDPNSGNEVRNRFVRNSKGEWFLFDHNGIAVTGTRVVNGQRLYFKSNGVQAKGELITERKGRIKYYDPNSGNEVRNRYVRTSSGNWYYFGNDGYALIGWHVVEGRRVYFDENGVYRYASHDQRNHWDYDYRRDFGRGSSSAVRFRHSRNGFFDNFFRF

inhibition [1]: Dose-dependent effect | inhibition [2]: Dose-dependent effect
Structure (SMILES): O=C(/C=C\c1ccc(O)cc1O)c1cccc(O)c1
